Laboratory results reported in ChEMBL document CHEMBL1221194, “Forward chemical genetic approach identifies new role for GAPDH in insulin signaling” (Nat Chem Biol, 2007).
Activity calls are given as the source filed them. The rule behind the calls is not given here.

Tests used:
[1] = target: Glyceraldehyde-3-phosphate dehydrogenase (Mus musculus) (UniProt P16858); experiment: Inhibition of GAPDH in mouse 3T3-L1 cells assessed as 2-NBD-glucose uptake after 15 mins; format: cell-based
Procedure, shortened: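 3T3-L1 preadipocytes grown overnight in DMEM with 10% heat-inactivated newborn calf serum, washed and held in PBS 5 min. Compound applied with 2-NBD-glucose ([…]) for 15 min at 37 °C. Cells washed, lysed in 0.1 M potassium phosphate pH 10 with 1% Triton X-100, DMSO added. Fluorescence read at ex 466/em 540 nm.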

[2] = target: Glyceraldehyde-3-phosphate dehydrogenase (Homo sapiens, UniProt P04406); experiment: Inhibition of GAPDH
Procedure, shortened: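 Purified rabbit muscle GAPDH was tested in vitro for its glycolytic enzymatic activity. The read-out was the half-maximal inhibitory concentration.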

[3] = target: Glyceraldehyde-3-phosphate dehydrogenase (Oryctolagus cuniculus) (UniProt P46406); experiment: Induction of rabbit GAPDH tetramer segregation into monomers at 10 uM after 30 mins by SDS-PAGE
Procedure, shortened: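 Purified rabbit muscle GAPDH was incubated with compound at 0.4, 2 or 10 µM for 30 min at 4 °C. Samples were then chemically cross-linked, resolved by SDS-PAGE and silver-stained. Tetramer and monomer bands were compared.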

[4] = target: Glyceraldehyde-3-phosphate dehydrogenase (Mus musculus) (UniProt P16858); experiment: Inhibition of GAPDH in mouse 3T3L1 lysate assessed as inhibition of conversion of Ptdlns(3, 4, 5)P3 to PIP2 by fluorescent phosphoinositide TLC
Procedure, shortened: (§1)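 3T3-L1 preadipocyte lysate (5 µl) in 50 mM ammonium carbonate pH 8.0 with 2 mM DTT. Compound present, reaction started with C6-NBD6-PtdIns(3,4,5)P3 or PtdIns(4,5)P2, run 2 h at 25 °C. Products resolved by TLC on oxalate-treated silica. Hydrolyzed spot quantified as fraction of total fluorescence; s.d. from two independent experiments.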

[5] = target: Glyceraldehyde-3-phosphate dehydrogenase (Oryctolagus cuniculus) (UniProt P46406); experiment: Inhibition of rabbit GAPDH glycolytic activity at > 50 uM
[6] = target: Glyceraldehyde-3-phosphate dehydrogenase (Mus musculus) (UniProt P16858); experiment: Inhibition of GAPDH in mouse 3T3L1 […] assessed as increase in Ptdlns(4, 5)P2 level by immunofluorescence method
Procedure, shortened: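 Whole 3T3-L1 cells given compound in PBS for 1 min, DMSO as control, then fixed in 4% formaldehyde. Stained with antibody to PtdIns(4,5)P2 and imaged by fluorescence microscopy (ex 488/em 510 nm). Intensity normalized to DMSO control; s.d. from 15 images over three independent experiments.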

[7] = system: Caenorhabditis elegans; experiment: inhibition of GAPDH in Caenorhabditis elegans e1370 daf-2 mutant assessed as inhibition of dauer formation
Procedure, shortened: (§2)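 C. elegans daf-2 (e1370) kept in M9 buffer with 2% E. coli OP50 culture and compound ([…]), 4 d at 25 °C. Young adult-size animals counted in solution.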

[8] = system: 3T3-L1; experiment: Inhibition of conversion of Ptdlns(3, 4, 5)P3 to PIP2 in GAPDH depleted mouse 3T3L1 lysate by fluorescent phosphoinositide TLC; format: functional
Procedure, shortened: (§3)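 3T3-L1 lysate immunodepleted of GAPDH, run in 25 µl ammonium carbonate/DTT buffer pH 8.0 with fluorescent PtdIns(3,4,5)P3 or PtdIns(4,5)P2 substrate. Run with or without exogenous GAPDH ([…]), compound tested in the presence of GAPDH, 2 h at 25 °C. Sampled every 20 min and resolved by TLC. Hydrolyzed/total spot fluorescence; two independent experiments.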

[9] = Activation of PI3K assessed as tyrosine phosphorylation of p85 subunit
[10] = target: Glyceraldehyde-3-phosphate dehydrogenase (Oryctolagus cuniculus, UniProt P46406); experiment: Inhibition of rabbit GAPDH glycolytic activity
Procedure, shortened: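 Enzyme source was purified GAPDH from rabbit muscle, assayed in vitro for its glycolytic enzymatic activity. IC50 was reported as the half-maximal inhibitory concentration.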

[11] = system: 3T3-L1; experiment: Inhibition of conversion of Ptdlns(4, 5)P2 to PIP in GAPDH depleted mouse 3T3L1 lysate by fluorescent phosphoinositide TLC; format: functional; procedure, shortened: as §3
[12] = target: Glyceraldehyde-3-phosphate dehydrogenase (Mus musculus) (UniProt P16858); experiment: Inhibition of GAPDH in mouse 3T3L1 lysate assessed as inhibition of conversion of Ptdlns(4, 5)P2 to PIP by fluorescent phosphoinositide TLC; procedure, shortened: as §1
[13] = target: Glyceraldehyde-3-phosphate dehydrogenase (Mus musculus) (UniProt P16858); experiment: Induction of GAPDH tetramer segregation into monomers in mouse 3T3L1 lysate at […] after 3 hrs by immunoprecipitation method
[14] = system: Caenorhabditis elegans; experiment: inhibition of GAPDH in Caenorhabditis elegans e1370 daf-2 mutant assessed as inhibition of dauer formation relative to control; procedure, shortened: as §2

Sequence of Glyceraldehyde-3-phosphate dehydrogenase (Oryctolagus cuniculus) (P46406 whole entry, looked up): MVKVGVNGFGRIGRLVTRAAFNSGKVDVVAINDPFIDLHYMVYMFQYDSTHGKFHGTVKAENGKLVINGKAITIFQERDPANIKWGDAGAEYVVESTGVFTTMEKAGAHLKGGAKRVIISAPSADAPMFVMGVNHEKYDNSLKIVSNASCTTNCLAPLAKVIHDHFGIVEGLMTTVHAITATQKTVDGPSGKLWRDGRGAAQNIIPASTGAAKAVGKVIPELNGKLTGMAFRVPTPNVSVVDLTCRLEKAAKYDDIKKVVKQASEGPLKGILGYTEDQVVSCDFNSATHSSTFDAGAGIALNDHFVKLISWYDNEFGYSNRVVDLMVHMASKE
Sequence of Glyceraldehyde-3-phosphate dehydrogenase (Mus musculus) (P16858 whole entry): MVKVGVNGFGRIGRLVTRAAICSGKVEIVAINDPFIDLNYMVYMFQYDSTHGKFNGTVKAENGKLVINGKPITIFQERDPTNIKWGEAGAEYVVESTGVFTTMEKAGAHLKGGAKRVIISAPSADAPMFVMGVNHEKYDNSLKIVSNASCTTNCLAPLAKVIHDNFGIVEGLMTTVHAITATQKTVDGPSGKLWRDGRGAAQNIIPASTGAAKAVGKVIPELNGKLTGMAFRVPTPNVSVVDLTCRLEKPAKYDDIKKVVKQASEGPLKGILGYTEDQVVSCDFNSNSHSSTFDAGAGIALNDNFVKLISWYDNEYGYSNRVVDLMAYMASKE
Sequence of Glyceraldehyde-3-phosphate dehydrogenase (Oryctolagus cuniculus, UniProt P46406) (P46406 whole entry): as the sequence (P46406 whole entry, looked up) above
Sequence of Glyceraldehyde-3-phosphate dehydrogenase (Homo sapiens, UniProt P04406) (P04406 whole entry): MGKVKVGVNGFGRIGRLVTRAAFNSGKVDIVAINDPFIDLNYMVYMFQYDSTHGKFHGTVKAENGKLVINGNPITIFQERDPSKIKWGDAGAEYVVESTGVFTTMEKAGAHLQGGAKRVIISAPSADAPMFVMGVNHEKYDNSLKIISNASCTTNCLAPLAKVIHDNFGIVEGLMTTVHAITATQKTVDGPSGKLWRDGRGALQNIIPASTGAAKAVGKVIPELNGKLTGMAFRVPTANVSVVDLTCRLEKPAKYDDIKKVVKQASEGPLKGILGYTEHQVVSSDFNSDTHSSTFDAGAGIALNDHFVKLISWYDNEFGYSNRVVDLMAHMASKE

SMILES | inhibition [1] | IC50 [2] | Activity [3] | inhibition [4] | inhibition [5] | inhibition [6] | inhibition [7] | inhibition [8] | Activity [9] | IC50 [10] | inhibition [11] | inhibition [12] | Activity [13] | inhibition [14]
NCCc1cc(O)c(O)cc1O [OXIDOPAMINE] | inactive | 8 µM | inactive | – | – | – | – | – | – | – | – | – | – | –
CCCCNc1nc(NCCOCCOCCNC(=O)c2ccccc2)nc(NCc2ccccn2)n1 | inactive | – | inactive | inactive | inactive | inactive | inactive | inactive | – | – | – | – | – | –
C#CCN(C)[C@H](C)Cc1ccccc1 | – | – | inactive | – | – | – | – | – | – | – | – | – | – | –
O=C(NCCOCCOCCNc1nc(NCCc2ccc(O)c(O)c2)nc(Nc2ccccc2)n1)c1ccccc1 | Dose-dependent effect | – | Active | Active | – | Active | – | Active | inactive | 15 µM | inactive | Active | Active | 18%
